# JMJD2C inh: inhibitors of human GASC-1 (JMJD2C) demethylase; Q9H3R0; GST-JMJD2C(1-420) H3K9me3 demethylation, DELFIA europium; inhibition, % at 2.35 µM; hit rate 0.069% among 330,000;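 active = more than half of a compound's replicate wells show inhibition beyond 50%, single wells judged on their own value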;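 also: signal counts dimethyl H3K9 product captured on neutravidin plate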
# GRK2 aptamer HTS: human GRK2 inhibition via aptamer displacement. P25098. bead flow cytometry, FAM-aptamer displacement from GRK2. inhibition of aptamer binding, % at 10 µM. hit rate 0.59% among 330,000. AID 488847;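 active = inhibition of aptamer binding above 40%, roughly 3 SD of noise, on plates passing a quality check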;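 also: median bead fluorescence of bound FAM aptamer so fluorescent compounds give negative values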
# Lipid droplet: modulators of hepatic lipid droplet formation; AML12 mouse hepatocytes, oleate lipid droplets, BODIPY imaging; inhibition, % at 6.5 µM; hit rate 0.4% among 240,000; AID 1656;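 active = lipid droplet intensity inhibited by at least 50%, with more than 500 cells counted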
#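 Material: mouse AML12 hepatocyte cell line, fixed after treatment; Timing: compound with oleate, overnight; Technique: high-content imaging of BODIPY-stained droplets and DAPI nuclei; Probe or stimulus: oleate, 100 µM final; Dosing: compound at 6.5 µM only.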
# proCasp7 act: counter-screen: procaspase-7 (human) activation. hit rate 0.093% among 330,000. activation, % at 8.5 µM. recombinant procaspase-7, Ac-DEVD-pNA absorbance 405 nm; D23A/D198A/D206A triple mutant, cannot self-cleave; scale: DMSO 0, 5 µM enzyme 100. P55210;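 active = percent activation above the screen-wide mean plus 3 SD, cut at about 25% in these data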
#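 Assay system: Uncleavable procaspase-7 mutant enzyme; Input: 2 µM procaspase-7 mutant as dispensed; Also added: DEVD-pNA substrate; Medium: Zinc-free HEPES pH 7.4 with 300 mM NaCl, 0.01% Triton X-100; Timing: 1 h compound preincubation, 2 h substrate cleavage, 25 °C; Measured by: Epi-absorbance of released pNA at 405 nm, two timepoints.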
# VLA-4 inh: inhibition in a human VLA-4 binding assay. P13612. VLA-4 expressing cells, ligand binding flow cytometry. inhibition, % (about 7 µM as worked out from the volumes in the protocol). hit rate 0.2% among 330,000; in the data active = inhibition above about 50%
# Target sequence (P13612 whole entry, looked up): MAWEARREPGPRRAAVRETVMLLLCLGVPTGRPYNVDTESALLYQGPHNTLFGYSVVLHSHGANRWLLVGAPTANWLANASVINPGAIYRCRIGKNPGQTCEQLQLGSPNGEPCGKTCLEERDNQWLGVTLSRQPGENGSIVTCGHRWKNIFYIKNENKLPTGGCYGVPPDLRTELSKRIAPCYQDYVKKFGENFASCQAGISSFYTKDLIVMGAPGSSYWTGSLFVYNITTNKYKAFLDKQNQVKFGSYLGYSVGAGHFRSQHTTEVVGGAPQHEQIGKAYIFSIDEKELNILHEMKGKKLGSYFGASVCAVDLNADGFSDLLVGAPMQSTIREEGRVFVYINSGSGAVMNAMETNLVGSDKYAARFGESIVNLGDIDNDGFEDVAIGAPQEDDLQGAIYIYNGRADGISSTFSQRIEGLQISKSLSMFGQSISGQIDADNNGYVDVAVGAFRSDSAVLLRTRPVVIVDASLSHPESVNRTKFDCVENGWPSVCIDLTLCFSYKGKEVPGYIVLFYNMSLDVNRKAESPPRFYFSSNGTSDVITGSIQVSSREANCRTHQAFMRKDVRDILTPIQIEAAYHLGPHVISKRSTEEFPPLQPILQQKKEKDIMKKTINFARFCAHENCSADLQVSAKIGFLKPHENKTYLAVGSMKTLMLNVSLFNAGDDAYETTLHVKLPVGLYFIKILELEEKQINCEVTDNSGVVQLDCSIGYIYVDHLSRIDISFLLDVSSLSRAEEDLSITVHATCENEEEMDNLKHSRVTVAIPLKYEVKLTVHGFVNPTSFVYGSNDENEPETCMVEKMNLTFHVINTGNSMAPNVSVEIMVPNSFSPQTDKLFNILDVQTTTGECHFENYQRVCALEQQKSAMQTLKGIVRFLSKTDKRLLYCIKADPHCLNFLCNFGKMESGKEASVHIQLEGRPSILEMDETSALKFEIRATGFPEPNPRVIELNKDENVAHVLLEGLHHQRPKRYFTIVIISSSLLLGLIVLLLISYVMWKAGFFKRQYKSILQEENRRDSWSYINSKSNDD
# procasp3 activ: procaspase-3 (human) activation; hit rate 0.11% among 330,000; activation, % at 8.5 µM; recombinant procaspase-3 D3A, Ac-DEVD-pNA absorbance 405 nm; P42574;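 active = activation above the mean of all tested compounds plus 3 SD, cut at about 21% in these data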
#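 Test system: Procaspase-3 D3A mutant; medium: Zinc-free HEPES/NaCl buffer with 0.01% Triton X-100 at pH 7.4; reagent: DEVD-pNA substrate; doses: one concentration, 8.5 µM nominal, 0.8% DMSO; times: 1 h preincubation plus 2 h reaction at 25 °C; signal: Epi-absorbance at 405 nm of released p-nitroaniline, 0 and 120 min; replicates: singlicate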
# GRK2 CP1: confirmation of human GRK2 inhibitors displacing RNA aptamer. shares compounds with GRK2 aptamer HTS. hit rate 4% among 2,000. aptamer displacement, % at 10 µM. bead-bound GRK2, FAM-aptamer displacement, flow cytometry;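 active = aptamer displacement above 40%, near three times the noise of non-fluorescent compounds, on plates passing quality checks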;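 also: negative values mostly reflect intrinsic compound fluorescence rather than true enhancement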
# FAM quench CP1: counter-screen for GRK2 aptamer inhibitors: fluorescent aptamer quenchers; AID 504580; Carboxyfluorescein RNA aptamer on beads, flow cytometry quenching; stronger effect = lower value; 2,000 tested, under 10 active; shares compounds with GRK2 aptamer HTS; fluorescence response (% of DMSO), % at 10 µM;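 active = compounds that quench the bead-bound fluorescent RNA probe, cutting fluorescence to under half of the solvent control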;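 also: counterscreen run without GRK2 so only probe quenching by compound is measured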
# GRK2 CP2: confirmation of human GRK2 inhibitors binding RNA aptamer site; shares compounds with GRK2 aptamer HTS; bead-bound GRK2, FAM-aptamer displacement, flow cytometry; inhibition of aptamer binding, % at 10 µM; 360 tested, under 10 active; AID 504782;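 active = inhibition of aptamer binding above 40%, about triple the noise seen with nonglowing compounds, on plates passing quality control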;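 also: negative values mostly come from compounds that fluoresce themselves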
# FAM quench CP2: counter-screen for GRK2 binding hits: quenchers of fluorescent RNA aptamer | 360 tested, under 10 active | fluorescence response vs DMSO, % at 10 µM | carboxyfluorescein RNA aptamer beads, flow cytometry quenching; stronger effect = lower value | shares compounds with GRK2 aptamer HTS;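 active = response vs DMSO under 50%, meaning signal dropped by over half, treated as fluorescence quencher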;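 also: labelled aptamer on streptavidin beads without GRK2 as a quench counter-screen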
# A number is an active result; n = inactive; x = not tested or not shown. Most compounds without a hit are left out; they make up all but 1.3% or so of the library.
SMILES,JMJD2C inh,GRK2 aptamer HTS,Lipid droplet,proCasp7 act,VLA-4 inh,procasp3 activ,GRK2 CP1,FAM quench CP1,others
COc1cccc(NC(=O)c2cccnn2)c1,n,41,n,n,n,n,n,n,
Cc1cc(OCC(=O)N(Cc2ccco2)c2c(N)n(Cc3ccccc3)c(=O)[nH]c2=O)ccc1Cl,n,n,x,n,n,n,n,n,
O=C1CCC(C(=O)Nc2cc(C(F)(F)F)ccc2-n2cncn2)=NN1,n,n,n,n,n,n,x,x,
COc1cc(C2N(c3ccccn3)C(=O)C3CCCN32)cc(OC)c1OC (stereo unspecified),n,59.0,x,n,n,n,n,n,
O=C1CN(C(=O)COc2ccc(Cl)cc2Cl)c2ccccc2N1,n,n,n,n,n,n,x,x,
CCN(CC)C(=O)Cn1cc(S(=O)(=O)CC(=O)Nc2cc(OC)ccc2OC)c2ccccc21,n,71,n,n,n,n,x,x,GRK2 CP2=n;FAM quench CP2=n
COc1ccc(C(=O)NNC(=O)Cc2nc3nc(C)cc(C)n3n2)cc1,n,n,n,n,n,n,x,x,
Cc1cccc2c1cnn2C(=O)CCC(=O)N1CC(C)CC(C)C1 (stereo unspecified),n,n,n,n,n,n,x,x,
CSc1ccccc1C(=O)Nc1cccc(C)c1,n,97,n,n,n,n,n,n,
Cc1cccc(C(=O)N2CCN(c3ccc(C(F)(F)F)cn3)CC2)c1C,n,n,n,n,n,n,n,n,
O=C(CSc1nnc(-c2ccc(Cl)cc2)n1Cc1ccco1)Nc1ccc2c(c1)OCCO2,n,n,x,n,n,n,x,x,
Fc1ccc(CNc2cnccn2)cc1,n,64,x,n,n,n,n,n,
CC1CN(S(=O)(=O)c2cccc(C(=O)OCc3cc(=O)oc4cc(O)ccc34)c2)CC(C)O1 (stereo unspecified),n,n,n,n,n,n,x,x,
CCC(=O)Nc1ccc(C(=O)COC(=O)Cc2ccsc2)cc1,n,48,x,n,n,n,n,n,
Cc1ccc(C)c(N2CCN(S(=O)(=O)c3ccc4c(c3)NC(=O)CS4)CC2)c1,n,n,n,n,n,n,x,x,
O=C(CSc1n[nH]c(=O)[nH]c1=O)N1CCCCCC1,n,n,n,n,n,n,x,x,
CCOC(=O)C1CCCCN1Cc1ccc(F)cc1 (stereo unspecified),n,75.0,n,n,n,n,n,n,
Cn1c(C(=O)N[C@@H](C(=O)O)c2ccccc2)cc2cc(F)ccc21,n,64,x,n,n,n,n,n,
O=C(NN=C(Cc1ccccc1)Cc1ccccc1)c1ccccc1F,n,86,n,n,n,n,n,n,
Cc1ccnc(NC(=O)CCCc2c[nH]c3ccccc23)c1,n,n,n,n,n,n,x,x,
CCc1ccc(N(CC(=O)O)S(=O)(=O)c2c(C)noc2C)cc1,n,n,n,n,n,n,x,x,
Cc1ccc([N+](=O)[O-])cc1S(=O)(=O)NCC1COc2ccccc2O1 (stereo unspecified),n,54,n,n,n,n,n,n,
Cc1oc(-c2cccc(Cl)c2)nc1CN1CCC(C(=O)NCc2ccco2)CC1,n,n,x,n,n,n,x,x,
COc1cc2c3c(c1OC)C1(C=CC(=O)C=C1)CC3N(C(=O)c1ccccc1)CC2 (stereo unspecified),n,70,x,n,x,n,n,n,
CC1CCCC(C)N1C(=O)COC(=O)c1ccco1 (stereo unspecified),n,n,x,n,n,n,x,x,
SMILES,JMJD2C inh,GRK2 aptamer HTS,Lipid droplet,proCasp7 act,VLA-4 inh,procasp3 activ,GRK2 CP1,FAM quench CP1,others
CCN(CC)CCCN=C1N[C@@H](c2cccc(F)c2)C(C(=O)OC)=C(C)N1Cc1ccccc1,n,51.0,x,n,n,n,x,x,GRK2 CP2=n;FAM quench CP2=n
O=C(O)c1cccc(Cn2cc(Br)cn2)c1,n,n,x,n,n,n,x,x,
O=C(NCc1ccncc1)c1cccc(Cn2cc(Br)cn2)c1,n,n,x,n,n,n,n,n,
COc1ccc(C(CC(=O)N2CCOCC2)c2c(OC)cc(OC)c3c(-c4ccccc4)cc(=O)oc23)cc1 (stereo unspecified),n,48,n,n,n,n,n,n,
CCCC1(C(=O)OC)NC(c2ccc(OC)cc2OC)C2C(=O)N(c3cccc(C(C)=O)c3)C(=O)C21 (stereo unspecified),n,n,n,n,n,n,x,x,
Cc1cc(C)c(S(=O)(=O)N2CCN(C(=O)CN3C(=O)NC4(CCCC4)C3=O)CC2)c(C)c1,n,n,n,n,n,n,x,x,
CN(C)C(=O)c1ccc(Nc2nc(-c3cccs3)nc3ccccc23)cc1,n,n,n,n,n,n,x,x,
COc1ccc(N2CCN(CCCNC(=O)C3(S(=O)(=O)c4ccc(Cl)cc4)CC3)CC2)cc1,n,n,n,n,n,n,x,x,
COc1cccc(CC(=O)OCC(=O)NC2(C#N)CCCCC2)c1,n,n,x,n,n,n,x,x,
CCN(/N=C/C=C/c1ccccc1)c1cc(=O)n(C)c(=O)[nH]1,n,n,n,n,n,n,x,x,
Cc1ccc(NC(=O)Cc2nc(CN(C)CC(=O)Nc3ccc(C)cc3)cs2)cc1,x,n,x,n,n,n,x,x,
COc1ccc(/C=C/C(=O)Nc2cccc(S(=O)(=O)NC3=NCCCCC3)c2)c(OC)c1,n,n,x,n,n,n,x,x,
CN(CCOc1ccccc1)C(=O)CCc1nc2sc3c(c2c(=O)[nH]1)CCCC3,n,n,n,n,n,n,n,n,
O=C(CSc1cn(CCNC(=O)c2cccs2)c2ccccc12)NCC1CCCO1 (stereo unspecified),n,n,n,n,n,n,x,x,GRK2 CP2=n;FAM quench CP2=n
CN(C)S(=O)(=O)n1cc(/C=C(\NC(=O)c2ccccc2F)C(=O)NCCCn2ccnc2)c2ccccc21,n,x,n,x,x,x,x,x,
Cc1ccc2c(CC(=O)OCC(=O)N(CC(C)C)c3c(N)n(Cc4ccccc4)c(=O)[nH]c3=O)coc2c1,n,83,x,n,n,n,n,n,
CC(C)c1nnc(NC(=O)CCS(=O)(=O)c2ccccc2)s1,n,n,n,n,n,n,n,n,
COc1ccc(CN2CCN(C(C)C)C(CCO)C2)cc1Cn1cncn1 (stereo unspecified),n,46,n,n,n,n,n,n,
CC1(C)N([O-])c2cc([N+](=O)[O-])ccc2[N+]1=O,n,68,n,n,n,n,n,n,

# Bioassay records from PubChem.
